Measurements as given in ChEMBL document CHEMBL1126072, “Hydantoin bioisosteres. In vivo active spiro hydroxy acetic acid aldose reductase inhibitors” (J Med Chem, 1992).

Assays:
Rattus norvegicus [1] = assay: Nerve concentration at 3h after the last dose of 25 mg/kg for 5 days.; assay type: functional
[2] = target: T1, Aldo-keto reductase family 1 member B1 (Homo sapiens, UniProt P15121); assay: Compound was tested in vitro for its inhibitory activity against human placental aldose reductase
Rattus norvegicus [3] = assay: Plasma concentration at 3h after the last dose of 25 mg/kg for 5 days.; assay type: functional
Rattus norvegicus [4] = assay: In vivo inhibition of sorbitol accumulation in sciatic nerves from streptozotocin-diabetic rats dosed at 3*25 mg/kg over 27h.; assay type: functional, Sciatic nerve
Rattus norvegicus [5] = assay: In vivo inhibition of sorbitol accumulation in sciatic nerves from streptozotocin-diabetic rats dosed at 1*25 mg/kg over 5 days.; assay type: functional, Sciatic nerve
[6] = target: T1, Aldo-keto reductase family 1 member B1; assay: Inhibitory activity against human placental aldose reductase
[7] = target: T1, Aldo-keto reductase family 1 member B1; assay: (§1) ARI(aldose reductase inhibitor) enantiospecificity against human placental aldose reductase.
Method in brief: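 Partially purified human placental enzyme (buffer homogenate, 33000g spin, pooled peak fractions, frozen). Rate of NADPH oxidation read at 340 nm, 25 °C, 12 min, in 50 mM phosphate pH 7.1 with 0.4 M NH4SO4, 0.067 mM NADPH, 1.0 mM dl-glyceraldehyde; enzyme at 4 milliunits. Molar IC50 ± SD over n experiments, from log-linear fit with common slope.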

Rattus norvegicus [8] = assay: Effective dose was tested against the inhibition of sorbitol accumulation in sciatic nerves from streptozotocin-diabetic rats dosed at 3*25 mg/kg over 27h.; assay type: functional; details: Sciatic nerve
Rattus norvegicus [9] = assay: Inhibition of sorbitol accumulation in sciatic nerves from streptozotocin-diabetic rats dosed at 3*25 mg/kg over 27h.; assay type: functional, Sciatic nerve
Rattus norvegicus [10] = assay: In vivo inhibition of sorbitol accumulation in sciatic nerves from streptozotocin-diabetic rats given one dose per day over 5 days at a dose of 25 mg/kg
Rattus norvegicus [11] = assay: In vivo inhibition of sorbitol accumulation in sciatic nerves from streptozotocin-diabetic rats dosed over 5 days. at a dose of 2.5 mg/kg; assay type: functional; details: Sciatic nerve, 120 h
Rattus norvegicus [12] = assay: In vivo inhibition of sorbitol accumulation in sciatic nerves from streptozotocin-diabetic rats dosed over 27 h. at a dose of 25 mg/kg; assay type: functional; details: Sciatic nerve
Rattus norvegicus [13] = assay: In vivo inhibition of sorbitol accumulation in sciatic nerves from streptozotocin-diabetic rats dosed over 27 h. at a dose of 10 mg/kg; assay type: functional; details: Sciatic nerve
Rattus norvegicus [14] = assay: In vivo inhibition of sorbitol accumulation in sciatic nerves from streptozotocin-diabetic rats dosed over 5 days. at a dose of 5 mg/kg; assay type: functional; details: Sciatic nerve, 120 h
Method in brief: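 Rats made diabetic with iv streptozotocin 85 mg/kg. From day 7, oral gavage once daily for 5 days. Animals killed 3 h after the last dose. Sorbitol in neutralized perchloric acid extracts of 25-mg sciatic nerve portions measured with sheep liver sorbitol dehydrogenase and NAD in pH 9.4 glycine. Percent inhibition against diabetic controls.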

Rattus norvegicus [15] = assay: In vivo inhibition of sorbitol accumulation in sciatic nerves from streptozotocin-diabetic rats dosed over 5 days. at a dose of 10 mg/kg; assay type: functional; details: Sciatic nerve, 120 h
Rattus norvegicus [16] = assay: In vivo inhibition of sorbitol accumulation in sciatic nerves from streptozotocin-diabetic rats dosed over 27 h. at a dose of 5 mg/kg; assay type: functional; details: Sciatic nerve
Rattus norvegicus [17] = assay: In vivo inhibition of sorbitol accumulation in sciatic nerves from streptozotocin-diabetic rats given three doses over 27 h. at a dose of 2.5 mg/kg; assay type: functional; details: Sciatic nerve
Method in brief: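 Male Sprague-Dawley rats (180–220 g, 42–54 days) made diabetic with streptozotocin 85 mg/kg at 0 h. Oral gavage at 4, 7 and 24 h, dose quoted per time point. Sciatic nerve sorbitol measured with sorbitol dehydrogenase/NAD in pH 9.4 glycine. Mean (±SEM) percent inhibition against untreated diabetic controls, Student's t test on absolute sorbitol.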

[18] = target: T1, Aldo-keto reductase family 1 member B1; assay: as §1; remark: listed apart in the source
Rattus norvegicus [19] = assay: In vivo inhibition of sorbitol accumulation in sciatic nerves from streptozotocin-diabetic rats dosed over 5 days. at a dose of 25 mg/kg; assay type: functional; details: Sciatic nerve, 120 h
Rattus norvegicus [20] = species: Rattus norvegicus; assay: animal or person; details: Sciatic nerve, 120 h, read-out: Inhibition
Rattus norvegicus [21] = species: Rattus norvegicus; assay: animal or person; details: Sciatic nerve, 27 h, read-out: Inhibition

| SMILES | IC50 [6] | inhibition in vivo at 2.5 mg/kg (Rattus norvegicus [11]) | inhibition in vivo at 25 mg/kg (Rattus norvegicus [12]) | inhibition in vivo at 10 mg/kg (Rattus norvegicus [13]) | inhibition in vivo at 5 mg/kg (Rattus norvegicus [14]) | inhibition in vivo at 10 mg/kg (Rattus norvegicus [15]) | inhibition in vivo at 5 mg/kg (Rattus norvegicus [16]) | inhibition in vivo at 2.5 mg/kg (Rattus norvegicus [17]) | inhibition in vivo at 25 mg/kg (Rattus norvegicus [19]) | further results |
| --- | --- | --- | --- | --- | --- | --- | --- | --- | --- | --- |
| C[C@@H]1C[C@@](O)(CC(=O)O)c2cc(Cl)c(Cl)cc2O1 (stereo in doubt; 18) | 180 nM | – | – | – | – | – | – | – | – | Tissue levels (Rattus norvegicus [1]): 6.01 µg/mL; IC50 [2]: 140 nM; Tissue levels (Rattus norvegicus [3]): 19.7 µg/mL; Inhibition (Rattus norvegicus [4]): 53%; Inhibition (Rattus norvegicus [5]): 39%; IC50 [7]: 156 nM; ED50 (Rattus norvegicus [8]): 8.06 mg/kg; Inhibition (Rattus norvegicus [9]): 91% |
| C[C@@H]1C[C@@](O)(CC(=O)O)c2cc(Cl)c(Cl)cc2O1 (stereo in doubt; 58) | 50.9 nM | 31% | 89% | 70% | 34% | 68% | 60% | 49% | – | Inhibition (Rattus norvegicus [10]): 78% |
| C[C@@H]1C[C@@](O)(CC(=O)O)c2cc(F)c(Cl)cc2O1 (stereo in doubt; 60) | – | 19% | 98% | 88% | – | 69% | 61% | – | 97% | IC50 [18]: 45.5 nM; inhibition in vivo at 5 mg/kg (Rattus norvegicus [20]): 52%; inhibition in vivo at 2.5 mg/kg (Rattus norvegicus [21]): 39% |
| O=C(O)Cc1nn(Cc2ccc(Br)cc2F)c(=O)c2ccccc12 [PONALRESTAT] | – | 0% | 85% | 81% | 60% | 81% | 57% | 12% | 88% | – |
